Holding throughout (format): cell-based, human
The test system of series [1] is HCT116 cells. The series is described as follows: MTT cytotoxicity assay, HCT116. Conditions: for IC50: read-out: IC50 HCT116 cells, 72 h. In short, it runs like this:
(§1)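 Cells seeded at 5 × 10^3 per well in 96-well plates and left overnight: A549 and HCT116 in RPMI-1640, LO2 in DMEM. Medium replaced with test compound at 100, 50, 25, 12.5, 6.25, 3.125 or 1.5625 μM for 72 h; medium-only control. MTT (5 mg/mL) added for 4 h, formazan dissolved in DMSO, OD read at 490 nm; IC50 derived.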
(In general: Tetrazolium dyes change colour on reduction, which living cells bring about.)

In another series the test system is LO2 cells. The series is described as follows: MTT cytotoxicity assay, LO2 normal hepatocytes. Conditions: read-out: IC50 LO2 cells, 72 h, normal hepatocyte cell line. The method, boiled down: as §1
For another series, the system named is A549 cells. The series is described as follows: MTT cytotoxicity assay, A549. Conditions: read-out: IC50 A549 cells, 72 h. The method, boiled down:
as §1

In series [2] the test system is HCT116 cells. The series is described as follows: Cell cycle analysis by flow cytometry. The settings on record: HCT116, 10 μM, 24 h. The method, boiled down: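 HCT116 cells in log phase were seeded at 1 × 10^6 per well in six-well plates and grown 24 h at 37 °C. They were PBS-washed, given fresh medium with 10 μM test compound for 24 h, trypsinised and washed in cold PBS. Cells were fixed in 70% ethanol at −20 °C for 48 h, treated with RNase A at 37 °C for 30 min, then PI for 30 min at RT in the dark. Flow cytometry DNA content was model-fitted into cell-cycle phases.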
For orientation: Flow cytometry measures light scatter and fluorescence of single cells or particles in a stream.

Regarding `c1cnc2c([O][Ga]([O]c3cccc4cccnc34)[O]c3cccc4cccnc34)cccc2c1` [CP-1, [Ga(HQL)3]], the IC50 (in general, the midpoint of a concentration-inhibition curve) in the series on HCT116 cells [1] stood at 1.2 ± 0.2 µM; in the series with LO2 cells, 8 ± 1 µM; in the series with A549 cells it was 3.8 ± 1.1 µM.
With `Cc1ccc2cccc([O][Ga]([O]c3cccc4ccc(C)nc34)[O]c3cccc4ccc(C)nc34)c2n1` [CP-2, [Ga(MQL)3]], the IC50 is 4.7 ± 0.7 µM in the series with HCT116 cells [1], 3.3 ± 0.5 µM in the series with LO2 cells and 6.1 ± 0.8 µM in the series on A549 cells.
Turning to `Clc1ccc([O][Ga]([O]c2ccc(Cl)c3cccnc23)[O]c2ccc(Cl)c3cccnc23)c2ncccc12` [CP-3, [Ga(ClQL)3]], the “cytotoxicity against HCT116 cells” value in the series on HCT116 cells [1] (at 25 μM, 72 h) is listed as 91.98%. Also, the IC50 in the series with HCT116 cells [1] was 2 ± 0.3 µM; in the series on LO2 cells, 23.3 ± 5.3 µM; with A549 cells, 8.7 ± 0.8 µM.
In the case of `N.N.[Cl][Pt][Cl]` [cisplatin, reference compound], the IC50 with HCT116 cells [1] was determined as 5.7 µM; in the series with LO2 cells it was 0.7 µM; in the series on A549 cells, 7.5 ± 0.7 µM. The “cell cycle blocking effect” value in the series with HCT116 cells [2] was “mainly blocked the cell cycle in the S phase”.
For `O=C1[O][Pt]2([NH][C@@H]3CCCC[C@H]3[NH]2)[O]C1=O` [oxaliplatin, reference compound] the same measures were 8.3 ± 0.4 µM, 2.3 ± 0.3 µM, 3.2 ± 0.2 µM and “blocked it in the G1/S/G2 phase with comparable effects”.

The record behind these values is paper PMC9948165 (ACS Omega, 2023).
